The source made the active and inactive calls. No cut-off for these calls is given here.
Columns and labels:
Jurkat = assay: Antiproliferative activity against human Jurkat cells assessed as cell viability measured after 72 hrs by CellTiter-Glo assay; assay type: functional, cell-based
In short: (§1)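 Cells grown in RPMI 1640 with 10% heat-inactivated FBS and penicillin/streptomycin at 37 °C, 5% CO2, mycoplasma-negative. Seeded at 10^4/ml. Compounds dispensed digitally from 10 mM or 1 mM DMSO stocks, DMSO equalized, triplicate wells. After 72 h, CellTiter-Glo added for 10–15 min at room temperature and luminescence read.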

[1] = biological target: T1, von Hippel-Lindau disease tumor suppressor/Cyclin-dependent kinase 7 (Homo sapiens) (UniProt P50613+P40337); assay: PROTAC activity at CDK7/VHL in human Jurkat cells assessed as degradation of CDK7 at 0.1 uM measured after 16 hrs incubation by immunoblot analysis relative to control; assay type: cell-based
In short: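 Jurkat cells given VHL-recruiting compounds at 0.1 or 1 μM for 16 h. RIPA lysis, BCA normalization, 4–20% SDS-PAGE, nitrocellulose transfer. CDK7 (1:1000) and β-actin probed overnight at 4 °C, IRDye secondaries, Odyssey detection. Quantified against control, mean ± SEM from three independent biological replicates.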

[2] = Tmax in male CD1 mouse at 10 mg/kg, IP measured upto 24 hrs by LC-MS/MS-39 analysis; assay type: ADME, organism-based; conditions: in vivo
In short: (§2)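 Male CD1 mice, n=3, one 10 mg/kg intraperitoneal dose. Blood sampled at 0, 0.25, 0.5, 1, 2, 4, 6, 8 and 24 h. Kept on wet ice and spun to plasma (2000 g, 5 min, 4 °C) within 15 min, stored at about −70 °C. Protein precipitation with acetonitrile, then LC-MS/MS. Values are mean ± SD of three mice.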

CDK7/Cyclin H/MNAT1 = CDK7/Cyclin H/MNAT1 (Homo sapiens, UniProt P50613); assay: Inhibition of CDK7/CycH/MNAT1 (unknown origin) assessed as change in TR-FRET ratio using Cdk7/9tide as substrate and ATP by in vitro Adapta Eu kinase assay; assay type: protein-complex assay
In short: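 Adapta Eu kinase assay run at ThermoFisher on CDK7/Cyclin H/MNAT1 with ATP at Km.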

[3] = biological target: T1, von Hippel-Lindau disease tumor suppressor/Cyclin-dependent kinase 7 (Homo sapiens); assay: PROTAC activity at CDK7/VHL in human A549 cells assessed as degradation of CDK7 measured at 0.1 to 5 uM measured after 6 hrs incubation by immunoblot analysis; assay type: cell-based; conditions: dose 0.1-5 µM
[4] = biological target: T1, von Hippel-Lindau disease tumor suppressor/Cyclin-dependent kinase 7 (Homo sapiens); assay: PROTAC activity at CDK7/VHL in human Jurkat cells assessed as degradation of CDK7 in presence of 1 uM MLN-4924 at 0.1 uM measured after 6 hrs incubation by immunoblot analysis; assay type: cell-based
In short: (§3)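 Jurkat cells pretreated 2 h with MG132, MLN-4924, YKL-5–167 or a VHL ligand, then given degrader for 6 h. CDK7 immunoblotted: RIPA lysis, SDS-PAGE, anti-CDK7 1:1000, IRDye secondaries.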

[5] = biological target: T1, von Hippel-Lindau disease tumor suppressor/Cyclin-dependent kinase 7 (Homo sapiens); assay: PROTAC activity at CDK7/VHL in human Jurkat cells assessed as degradation of CDK7 in presence of 10 uM (S,R,S)-AHPC-me at 0.1 uM measured after 6 hrs incubation by immunoblot analysis; assay type: cell-based; in short: as §3
SU-DHL-5 = assay: Antiproliferative activity against human SU-DHL-5 cells assessed as cell viability measured after 72 hrs by CellTiter-Glo assay; assay type: functional, cell-based; conditions: SU-DHL-5, 72 h; in short: as §1
MOLT-4 = assay: Antiproliferative activity against human MOLT-4 cells assessed as cell viability measured after 72 hrs by CellTiter-Glo assay; assay type: functional, cell-based; conditions: MOLT-4, 72 h; in short: as §1
A549 = assay: Antiproliferative activity against human A549 cells assessed as cell viability measured after 72 hrs by CellTiter-Glo assay; assay type: functional, cell-based; conditions: A549, 72 h; in short: as §1
[6] = Observed volume of distribution at steady state in male CD1 mouse at 3 mg/kg, IV measured upto 24 hrs by LC-MS/MS-39 analysis; assay type: ADME, organism-based; conditions: in vivo, read-out: Vdss
In short: (§4)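 Three male CD1 mice given a single 3 mg/kg intravenous dose. Plasma prepared on ice by centrifugation (2000 g, 5 min, 4 °C) within 15 min, held at about −70 °C. Acetonitrile precipitation, then LC-MS/MS quantitation. Mean ± SD, n=3.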

[7] = biological target: T1, von Hippel-Lindau disease tumor suppressor/Cyclin-dependent kinase 7 (Homo sapiens); assay: PROTAC activity at CDK7/VHL in human Jurkat cells assessed as degradation of Cyclin H measured at 0.1 to 5 uM after 6 hrs incubation by Western blotting analysis; assay type: cell-based; conditions: dose 0.1-5 µM
In short: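 Jurkat and OVCAR3 cells treated 6 h across a concentration series. Blots probed for CDK7, MAT1 (1:1000) and Cyclin H (1:1000) overnight at 4 °C, with β-actin control and IRDye secondaries.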

[8] = Tmax in male CD1 mouse at 3 mg/kg, IV measured upto 24 hrs by LC-MS/MS-39 analysis; assay type: ADME, organism-based; conditions: in vivo; in short: as §4
[9] = Cmax in male CD1 mouse at 10 mg/kg, IP measured upto 24 hrs by LC-MS/MS-39 analysis; assay type: ADME, organism-based; conditions: in vivo; in short: as §2
[10] = biological target: T1, von Hippel-Lindau disease tumor suppressor/Cyclin-dependent kinase 7 (Homo sapiens); assay: PROTAC activity at CDK7/VHL in human Jurkat cells assessed as degradation of CDK7 in presence of 10 uM YKL-5-167 at 0.1 uM measured after 6 hrs incubation by immunoblot analysis; assay type: cell-based; in short: as §3
[11] = biological target: von Hippel-Lindau disease tumor suppressor/Cyclin-dependent kinase 5 (Homo sapiens) (UniProt Q00535+P40337); assay: PROTAC activity at CDK5/VHL in human Jurkat cells assessed as degradation of CDK7 measured at 10 to 500 nM after 6 hrs incubation by Western blotting analysis; assay type: cell-based; conditions: dose 10-500 nM
[12] = biological target: T1, von Hippel-Lindau disease tumor suppressor/Cyclin-dependent kinase 7 (Homo sapiens); assay: PROTAC activity at CDK7/VHL in human Jurkat cells assessed as degradation of CDK7 in presence of 0.5 uM MG132 at 0.1 uM measured after 6 hrs incubation by immunoblot analysis; assay type: cell-based; in short: as §3
[13] = biological target: T1, von Hippel-Lindau disease tumor suppressor/Cyclin-dependent kinase 7 (Homo sapiens); assay: PROTAC activity at CDK7/VHL in human Jurkat cells assessed as degradation of CDK7 measured at 0.1 to 5 uM after 6 hrs incubation by Western blotting analysis; assay type: cell-based; conditions: dose 0.1-5 µM
In short: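 Jurkat cells dosed across a concentration series up to 5 μM for 6 h. CDK7 immunoblot via RIPA lysis, 4–20% SDS-PAGE, IRDye secondaries. Quantified as mean ± SEM from three independent biological replicates.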

OVCAR-3 = assay: Antiproliferative activity against human OVCAR-3 cells assessed as cell viability measured after 72 hrs by CellTiter-Glo assay; assay type: functional, cell-based; conditions: OVCAR-3, 72 h; in short: as §1

T1 sequence (P40337 whole entry, looked up): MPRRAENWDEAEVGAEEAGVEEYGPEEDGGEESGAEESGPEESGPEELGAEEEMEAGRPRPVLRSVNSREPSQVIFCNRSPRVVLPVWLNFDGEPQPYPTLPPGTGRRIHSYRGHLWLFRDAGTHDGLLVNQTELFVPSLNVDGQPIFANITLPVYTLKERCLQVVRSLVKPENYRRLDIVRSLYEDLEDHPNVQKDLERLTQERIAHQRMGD
T1 sequence (P50613 whole entry, looked up): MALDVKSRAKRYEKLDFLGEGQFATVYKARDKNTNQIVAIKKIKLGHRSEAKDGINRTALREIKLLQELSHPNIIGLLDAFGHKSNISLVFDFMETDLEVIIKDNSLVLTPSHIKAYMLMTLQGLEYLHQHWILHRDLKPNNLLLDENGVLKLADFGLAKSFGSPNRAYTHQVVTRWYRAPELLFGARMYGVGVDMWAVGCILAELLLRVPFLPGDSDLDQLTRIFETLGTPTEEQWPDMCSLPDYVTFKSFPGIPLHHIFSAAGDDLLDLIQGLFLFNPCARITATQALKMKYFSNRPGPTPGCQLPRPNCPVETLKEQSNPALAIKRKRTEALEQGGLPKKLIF
Sequence of von Hippel-Lindau disease tumor suppressor/Cyclin-dependent kinase 5 (Homo sapiens) (P40337 whole entry, looked up): as the sequence (P40337 whole entry, looked up) above
Sequence of von Hippel-Lindau disease tumor suppressor/Cyclin-dependent kinase 5 (Homo sapiens) (Q00535 whole entry, looked up): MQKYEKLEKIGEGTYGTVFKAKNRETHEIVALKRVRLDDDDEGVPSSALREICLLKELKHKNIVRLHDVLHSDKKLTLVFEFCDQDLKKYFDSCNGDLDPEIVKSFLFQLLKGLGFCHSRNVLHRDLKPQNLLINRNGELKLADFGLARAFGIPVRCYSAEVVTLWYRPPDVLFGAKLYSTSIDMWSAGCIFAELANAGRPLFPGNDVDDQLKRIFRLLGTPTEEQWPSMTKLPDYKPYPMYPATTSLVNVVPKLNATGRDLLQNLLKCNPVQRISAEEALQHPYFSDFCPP
Sequence of CDK7/Cyclin H/MNAT1 (P51946 whole entry): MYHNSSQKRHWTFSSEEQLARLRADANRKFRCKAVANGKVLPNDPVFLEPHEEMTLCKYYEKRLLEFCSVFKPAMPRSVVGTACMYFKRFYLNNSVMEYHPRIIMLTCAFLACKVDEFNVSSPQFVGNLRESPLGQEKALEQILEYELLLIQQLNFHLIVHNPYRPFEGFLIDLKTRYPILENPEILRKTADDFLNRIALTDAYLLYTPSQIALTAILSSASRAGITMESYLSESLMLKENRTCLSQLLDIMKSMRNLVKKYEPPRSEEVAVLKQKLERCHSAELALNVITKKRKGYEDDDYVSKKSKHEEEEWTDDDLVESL
Sequence of CDK7/Cyclin H/MNAT1 (P50613 whole entry): as the sequence (P50613 whole entry, looked up) above
Sequence of CDK7/Cyclin H/MNAT1 (P51948 whole entry, further chain): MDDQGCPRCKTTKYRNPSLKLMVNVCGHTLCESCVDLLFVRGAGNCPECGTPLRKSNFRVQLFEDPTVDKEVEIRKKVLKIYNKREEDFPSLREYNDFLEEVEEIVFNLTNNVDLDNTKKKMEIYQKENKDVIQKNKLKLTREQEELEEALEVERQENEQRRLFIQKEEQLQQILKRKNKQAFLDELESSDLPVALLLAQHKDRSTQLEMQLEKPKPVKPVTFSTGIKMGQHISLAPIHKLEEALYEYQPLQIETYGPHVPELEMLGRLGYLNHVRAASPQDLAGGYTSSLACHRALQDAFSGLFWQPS

Question: Which results are given for `Cc1ncsc1-c1ccc([C@H](C)NC(=O)[C@@H]2C[C@@H](O)CN2C(=O)[C@@H](NC(=O)CCCC#Cc2ccc(C(=O)Nc3n[nH]c4c3CN(C(=O)N[C@H](CN(C)C)c3ccccc3)C4(C)C)cc2)C(C)(C)C)cc1`?
Answer: IC50 (Jurkat): 160 nM; Activity [1]: 95%; Tmax [2]: 60 min; IC50 (CDK7/Cyclin H/MNAT1): 20.1 nM; Activity [3]: Dose-Dependent Effect; Activity [4]: inactive; Activity [5]: inactive; IC50 (SU-DHL-5): 52 nM; IC50 (MOLT-4): 89 nM; IC50 (A549): 332 nM; Vd [6]: 0.345 L/kg; Activity [7]: Active; Tmax [8]: 4.98 min; Cmax [9]: 3.39 µM; Activity [10]: inactive; Activity [11]: inactive; Activity [12]: inactive; Activity [13]: Active; IC50 (OVCAR-3): 780 nM
